Test results as given in ChEMBL document CHEMBL1781924, “Inhibitors of the NF-kappaB activation pathway from Cryptocarya rugulosa” (J Nat Prod, 2009).
pIC50: −log10 of the molar value. Activity calls are given as the source filed them. The rule behind the calls is not given here.

Tests used:
[1] = tested on: OCI-Ly3; assay: Induction of IkappaB in human OCI-LY3 cells assessed as fold increase in luciferase reporter gene; format: functional, cell-based
[2] = tested on: OCI-Ly3; assay: Induction of IkappaB in human OCI-LY3 cells assessed as fold increase in luciferase reporter gene after 10 hrs; format: functional, cell-based; conditions: TDE = time-dependent effect
[3] = tested on: OCI-Ly3; assay: Induction of IkappaB in human OCI-LY3 cells assessed as fold increase in luciferase reporter gene at 11 uM; format: functional, cell-based
[4] = target: T1, Inhibitor of nuclear factor kappa-B kinase subunit beta (Homo sapiens) (UniProt O14920); assay: Inhibition of IKK-beta in human OCI-LY19 cells assessed as decrease in renilla values at 10 ug/ml after 10 hrs by IkB-photinus/Renilla assay; format: cell-based
T1 sequence (whole entry): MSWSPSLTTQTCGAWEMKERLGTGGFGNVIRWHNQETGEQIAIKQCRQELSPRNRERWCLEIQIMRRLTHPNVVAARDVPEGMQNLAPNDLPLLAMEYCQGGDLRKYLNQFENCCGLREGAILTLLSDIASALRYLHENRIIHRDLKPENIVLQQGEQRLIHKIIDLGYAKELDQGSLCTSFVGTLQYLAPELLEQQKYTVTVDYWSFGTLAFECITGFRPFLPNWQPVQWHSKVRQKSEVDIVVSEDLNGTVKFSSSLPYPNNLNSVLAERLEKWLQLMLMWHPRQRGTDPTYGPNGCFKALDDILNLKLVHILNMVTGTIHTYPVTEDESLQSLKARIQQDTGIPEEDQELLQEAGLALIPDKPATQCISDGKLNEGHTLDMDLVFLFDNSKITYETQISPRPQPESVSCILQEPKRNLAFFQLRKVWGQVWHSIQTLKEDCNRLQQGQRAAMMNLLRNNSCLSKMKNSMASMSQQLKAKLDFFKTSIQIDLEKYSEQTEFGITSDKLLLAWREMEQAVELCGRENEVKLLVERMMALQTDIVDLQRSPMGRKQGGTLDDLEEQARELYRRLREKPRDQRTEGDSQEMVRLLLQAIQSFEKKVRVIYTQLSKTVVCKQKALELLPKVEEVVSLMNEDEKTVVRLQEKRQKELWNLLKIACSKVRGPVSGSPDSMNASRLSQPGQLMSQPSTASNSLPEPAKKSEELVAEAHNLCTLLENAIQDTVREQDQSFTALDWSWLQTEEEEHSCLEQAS
Summary of the method: (§1)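 OCI-Ly3, OCI-Ly10 and OCI-Ly19 cells stably coexpressing an IκB-Photinus fusion reporter and unmodified Renilla luciferase, in phenol red-free IMDM with 20% heparinized human plasma. Cells were exposed to compound at 37 °C, 5% CO2 for 2.5, 5 or 10 h, then pelleted, lysed and given dual luciferase substrates. Photinus/Renilla ratio and Renilla alone were normalized to the untreated control mean.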

[5] = target: T1, Inhibitor of nuclear factor kappa-B kinase subunit beta (Homo sapiens); assay: Inhibition of IKK-beta in human OCI-LY19 cells assessed as decrease in renilla values at 10 ug/ml after 2.5 to 10 hrs by IkB-photinus/Renilla assay; format: cell-based; summary of the method: as §1
[6] = target: T1, Inhibitor of nuclear factor kappa-B kinase subunit beta (Homo sapiens); assay: Inhibition of IKK-beta in human OCI-LY3 cells assessed as decrease in renilla values at 2.5 to 5 ug/ml after 10 hrs by IkB-photinus/Renilla assay; format: cell-based; conditions: 5 to 10 ug/ml, in the assay text read “at 5 to 10 ug/ml” for “at 2.5 to 5 ug/ml”; summary of the method: as §1
[7] = target: T1, Inhibitor of nuclear factor kappa-B kinase subunit beta (Homo sapiens); assay: Inhibition of IKK-beta in human OCI-LY10 cells assessed as decrease in renilla values at 2.5 to 10 ug/ml after 10 hrs by IkB-photinus/Renilla assay; format: cell-based; summary of the method: as §1
[8] = tested on: KB; assay: Cytotoxicity against human KB cells; format: functional, cell-based
[9] = tested on: OCI-Ly3; assay: Induction of IkappaB in human OCI-LY3 cells assessed as fold increase in luciferase reporter gene at 16 uM; format: functional, cell-based
[10] = tested on: K562; assay: Cytotoxicity against doxorubicin-resistant human K562 cells; format: functional, cell-based
[11] = tested on: K562; assay: Cytotoxicity against human K562 cells; format: functional, cell-based

Q: `O=C(/C=C/C[C@@H]1CC=CC(=O)O1)CCc1ccccc1` was tested. Which Activity [1] did it give?
A: Dose-dependent effect

Q: And the Activity [2]?
A: tde

Q: What about the Activity [3] of the same compound?
A: Active

Q: And the inhibition [4]?
A: inactive

Q: And the inhibition [5]?
A: Active

Q: What about the inhibition [6] of the same compound?
A: Active

Q: And the inhibition [7]?
A: Active

Q: Which Activity [1] does the source give for `O=C1C[C@@H]2/C(=C(O)\C=C\c3ccccc3)C(=O)C=C[C@@H]2O1` [CRYPTOCARYONE] here?
A: Dose-dependent effect

Q: And the pIC50 [8]?
A: 5.74

Q: And the Activity [9]?
A: Active

Q: What about the Activity [2] of the same compound?
A: tde

Q: And the pIC50 [10]?
A: 5.74

Q: And the pIC50 [11]?
A: 5.74
